Legend:
Type in all cases: functional
Mus musculus [1] = assay: Trypanocidal Activity at I.C.E. value 0.59 when administered subcutaneously.
Summary of the method: (§1)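 Mice, in groups of five per dose, were given a standard inoculum of blood-stage T. rhodesiense that is lethal to all untreated controls, then dosed subcutaneously. Usually 11 dose levels were used (2^n × 0.42 mg/kg).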

[2] = system: Trypanosoma brucei rhodesiense; assay: In Vitro measurement of inhibition of thymidine uptake in cell culture of Trypanosoma rhodesiense.; details: read-out: ID50 (the source's name)
Summary of the method: (§2)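 Parasites harvested from infected rats and incubated 3 h across a drug concentration series, usually 0.1–100 µg/mL. Incorporation of radiolabeled thymidine measured. ID50 is the concentration (µg/mL) producing 50% inhibition.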

[3] = system: Trypanosoma brucei rhodesiense; assay: In Vitro measurement of inhibition of leucine uptake in cell culture of Trypanosoma rhodesiense.; details: read-out: ID50 (the source's name)
Summary of the method: (§3)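 Trypanosomes harvested from infected rats, cultured 3 h with several concentrations of drug, usually 0.1–100 µg/mL. Radiolabeled L-leucine uptake measured. ID50 is the concentration in µg/mL giving 50% inhibition of incorporation.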

Mus musculus [4] = assay: Trypanocidal Activity at I.C.E. value 0.85 when administered subcutaneously.; summary of the method: as §1
Mus musculus [5] = assay: Trypanocidal Activity at I.C.E. value 0.29 when administered subcutaneously.
Summary of the method: (§4)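 Blood-stage T. rhodesiense infection came from a standard inoculum lethal to all untreated mice. Drug was given by subcutaneous injection to groups of five mice. Survival beyond 30 days counted as cure. […] Sub-curative doses scored 0, and data were normalized at each dose.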

Mus musculus [6] = assay: Trypanocidal Activity at I.C.E. value 0.10 when administered perorally.
Mus musculus [7] = assay: Trypanocidal Activity at I.C.E. value 0.31 when administered subcutaneously.; summary of the method: as §4
Mus musculus [8] = assay: Trypanocidal Activity at I.C.E. value 0.33 when administered subcutaneously.; summary of the method: as §4
Mus musculus [9] = assay: Trypanocidal Activity at I.C.E. value 0.43 when administered subcutaneously.; summary of the method: as §4
Mus musculus [10] = assay: Trypanocidal Activity at I.C.E. value 0.86 when administered subcutaneously.; summary of the method: as §1
Mus musculus [11] = assay: Trypanocidal Activity at I.C.E. value 0.63 when administered subcutaneously.; summary of the method: as §1
Mus musculus [12] = assay: Trypanocidal Activity was determined after subcutaneous administration; summary of the method: as §1
[13] = system: Trypanosoma brucei rhodesiense; assay: In Vitro measurement of inhibition of leucine uptake in cell culture of Trypanosoma rhodesiense; details: read-out: ID50 (the source's name); summary of the method: as §3
[14] = system: Trypanosoma brucei rhodesiense; assay: In Vitro measurement of inhibition of thymidine uptake in cell culture of Trypanosoma rhodesiense; details: read-out: ID50 (the source's name); summary of the method: as §2
Mus musculus [15] = assay: Trypanocidal Activity at I.C.E. value 0.19 when administered subcutaneously.
Mus musculus [16] = assay: Trypanocidal Activity at I.C.E. value 0.45 when administered perorally.
Mus musculus [17] = assay: Trypanocidal Activity at I.C.E. value 0.36 when administered subcutaneously.
Mus musculus [18] = assay: Trypanocidal Activity at I.C.E. value 0.27 when administered subcutaneously.; summary of the method: as §4
Mus musculus [19] = assay: Trypanocidal Activity at I.C.E. value 0.37 when administered subcutaneously.; summary of the method: as §4
Mus musculus [20] = assay: Trypanocidal Activity at I.C.E. value 0.57 when administered perorally.
Mus musculus [21] = assay: Trypanocidal Activity at I.C.E. value 0.35 when administered perorally.
Mus musculus [22] = assay: Trypanocidal Activity at I.C.E. value 0.45 when administered subcutaneously.; summary of the method: as §4
Mus musculus [23] = assay: Trypanocidal Activity at I.C.E. value 0.58 when administered subcutaneously.; summary of the method: as §1
Mus musculus [24] = assay: Trypanocidal Activity at I.C.E. value 0.69 when administered subcutaneously.; summary of the method: as §1
Mus musculus [25] = assay: Trypanocidal Activity at I.C.E. value 0.21 when administered subcutaneously.
Mus musculus [26] = assay: Trypanocidal Activity at I.C.E. value 0.18 when administered subcutaneously.
Mus musculus [27] = assay: Trypanocidal Activity at I.C.E. value 0.71 when administered subcutaneously.; summary of the method: as §1
Mus musculus [28] = assay: Trypanocidal Activity at I.C.E. value 0.53 when administered perorally.
Mus musculus [29] = assay: Trypanocidal Activity at I.C.E. value 0.48 when administered subcutaneously.; summary of the method: as §4
Mus musculus [30] = assay: Trypanocidal Activity at I.C.E. value 0.26 when administered subcutaneously.; summary of the method: as §4

## Br.CCNC(=N)N/N=C/c1ccc(-c2cn3ccccc3[n+]2C)cc1.[Br-]
Mus musculus [1]
  CD50: 0.1 mg/kg
[2]
  IC50: 0.4 µg/mL
[3]
  IC50: 0.5 µg/mL

## Br.Cc1ccc2n(c1)cc(COc1ccc(/C=N/NC(=N)NO)cc1)[n+]2C.[Br-]
Mus musculus [4]
  CD50: 0.2 mg/kg

## Br.CC/N=C(\NCC)N/N=C/c1ccc(OCc2n(C)c3ccccc3[n+]2C)cc1.[Br-]
Mus musculus [5]
  CD50: 6.6 mg/kg
Mus musculus [6]
  CD50: 212 mg/kg

## Br.Cc1ccn2cc(-c3ccc(/C=N/NC(=N)NN4CCOCC4)cc3)[n+](C)c2c1.[Br-]
Mus musculus [7]
  CD50: 0.8 mg/kg

## Br.C[n+]1c(-c2ccc(/C=N/NC(=N)N3CCOCC3)cc2)cn2ccccc21.[Br-]
Mus musculus [8]
  CD50: 0.4 mg/kg

## C[n+]1c(-c2ccc(/C=N/Nc3nc(N)nc(N)n3)cc2)cn2ccccc21.Cc1ccc(S(=O)(=O)[O-])cc1
Mus musculus [9]
  CD50: 6.6 mg/kg

## Br.Cc1ccc2n(c1)cc(COc1ccc(/C=N/NC3=NCCN3)cc1)[n+]2C.[Br-]
Mus musculus [10]
  CD50: 0.8 mg/kg

## Cc1ccc(S(=O)(=O)O)cc1.Cc1ccc(S(=O)(=O)[O-])cc1.Cn1cc[n+](C)c1/C=C/c1ccc(/C=N/NC(=N)N2CCCC2)cc1
Mus musculus [11]
  CD50: 0.03 mg/kg

## CCNC(=N)N/N=C/c1ccc(OCc2n(C)cc[n+]2C)cc1.Cc1ccc(S(=O)(=O)O)cc1.Cc1ccc(S(=O)(=O)[O-])cc1
Mus musculus [12]
  CD50: 6.6 mg/kg

## Br.Cc1ccc2n(c1)cc(-c1ccc(/C=N/NC(=N)N(C)C)cc1)[n+]2C.[Br-]
Mus musculus [9]
  CD50: 0.8 mg/kg

## Br.Cn1c[n+](Cc2ccc(/C=N/NC3=NCCN3)cc2)c2ccccc21.[Br-]
[13]
  IC50: > 10 µg/mL
[14]
  IC50: 11.1 µg/mL
Mus musculus [15]
  CD50: 3.3 mg/kg
Mus musculus [6]
  CD50: 424 mg/kg

## Br.C[n+]1cccc(COc2ccc(/C=N/NC3=NCCN3)cc2)c1.[Br-]
Mus musculus [16]
  CD50: 13 mg/kg
Mus musculus [17]
  CD50: 3.3 mg/kg

## Br.C[n+]1c(COc2ccc(/C=N/NC(=N)N3CCCC3)cc2)cn2cc(C(F)(F)F)ccc21.[Br-]
Mus musculus [18]
  CD50: 26 mg/kg

## Br.CCCNC(=N)N/N=C/c1ccc(-c2cn3ccc(C)cc3[n+]2C)cc1.[Br-]
Mus musculus [16]
  CD50: 26 mg/kg
[2]
  IC50: 1.9 µg/mL
[3]
  IC50: 4.6 µg/mL
Mus musculus [11]
  CD50: 0.2 mg/kg

## Cc1ccc(S(=O)(=O)[O-])cc1.Cn1c(COc2ccc(/C=N/NC(=O)c3ccc(N)cc3)cc2)[n+](C)c2ccccc21
Mus musculus [19]
  CD50: 6.6 mg/kg

## Cc1ccc(S(=O)(=O)O)cc1.Cc1ccc(S(=O)(=O)[O-])cc1.Cn1c(COc2ccc(/C=N/NC(=N)N3CCCC3)cc2)[n+](C)c2ccccc21
Mus musculus [20]
  CD50: 6.6 mg/kg
Mus musculus [8]
  CD50: 0.8 mg/kg

## Br.C[n+]1cccc(COc2ccc(/C=N/NC3=NCCCN3)cc2)c1.[Br-]
Mus musculus [21]
  CD50: 53 mg/kg
[13]
  IC50: > 10 µg/mL
[14]
  IC50: 3.7 µg/mL
Mus musculus [22]
  CD50: 0.8 mg/kg

## C[n+]1c(/C=C/c2ccc(/C=N/NC(=O)c3ccc(N)cc3)cc2)cn2ccccc21.Cc1ccc(S(=O)(=O)[O-])cc1
Mus musculus [23]
  CD50: 6.6 mg/kg

## Br.Cc1ccc2n(c1)cc(COc1ccc(/C=N/NC3=NCCCN3)cc1)[n+]2C.[Br-]
Mus musculus [24]
  CD50: 0.8 mg/kg

## Br.C[n+]1c(-c2ccc(/C=N/NC(=N)N)cc2)cn2c1CCCC2.[Br-]
Mus musculus [9]
  CD50: 0.4 mg/kg

## C[n+]1c(-c2ccc(/C=N/NC3N=NC(=S)N3N)cc2)cn2ccsc21.[Br-] (stereo unspecified)
[13]
  IC50: 4.6 µg/mL
[14]
  IC50: 2.4 µg/mL
Mus musculus [25]
  CD50: 212 mg/kg

## C[n+]1c(-c2ccc(/C=N/NC3N=NC(=S)N3N)cc2)cn2ccccc21.[Br-] (stereo unspecified)
Mus musculus [26]
  CD50: 53 mg/kg

## Br.C/N=C(\NC)N/N=C/c1ccc(OCc2cn3ccccc3[n+]2C)cc1.[Br-]
Mus musculus [21]
  CD50: 53 mg/kg
Mus musculus [22]
  CD50: 0.8 mg/kg

## C[n+]1c(-c2ccc(/C=N/Nc3nccs3)cc2)cn2ccsc21.[Br-]
Mus musculus [7]
  CD50: 26 mg/kg

## C[n+]1c(/C=C/c2ccc(/C=N/NC3=NCCCN3)cc2)cn2ccccc21.[Br-]
Mus musculus [27]
  CD50: 0.4 mg/kg
Mus musculus [28]
  CD50: 13 mg/kg

## Cc1ccc2n(c1)cc(-c1ccc(/C=N/Nc3ccccn3)cc1)[n+]2C.[Br-]
Mus musculus [29]
  CD50: 0.8 mg/kg

## C[n+]1c(COc2ccc(/C=N/Nc3nccs3)cc2)cn2ccccc21.[Br-]
Mus musculus [18]
  CD50: 53 mg/kg

## C[n+]1c(-c2ccc(/C=N/Nc3ncccn3)cc2)cn2ccccc21.[Br-]
Mus musculus [30]
  CD50: 6.6 mg/kg

Reference: ChEMBL document CHEMBL1124947, “Cationic antiprotozoal drugs. Trypanocidal activity of 2-(4'-formylphenyl)imidazo[1,2-a]pyridinium guanylhydrazones and related derivatives of quaternary heteroaromatic compounds” (J Med Chem, 1990)
